# High-throughput results as filed in PubChem.
# An excerpt weighted towards active compounds, which were near 7.2% of everything screened.
# D1 mod – allosterically modulates the human D1 dopamine receptor; B-score at 10 µM; HEK293 D1, CRE-luciferase, dopamine EC30 potentiation; actives deviate in either direction; 58,000 compounds, 5.9% hits; P21728; AID 641;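 active means luminescence count or its row- and column-corrected plate score outside the 99.7% band of the plate's sample wells, on either side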
# M1 agonist – M1 muscarinic receptor agonism. CHO-M1 cells, Fluo-4 calcium fluorescence, agonist mode; stronger effect = higher value. B-score at 10 µM. 64,000 compounds, 3% hits;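 active means fluorescence rise, raw or as B-score row- and column-corrected plate score, outside the 99.7% band of its plate's samples, either direction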
# DAT uptake mod – changed human dopamine transporter uptake under cocaine IC80; AID 449768; B-score at 10 µM; 110,000 compounds, 1.3% hits; Q01959; LLC-PK1 hDAT cells, [14C]-dopamine uptake with cocaine IC80; actives deviate in either direction;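 active means Z score or B-score, a plate-position-corrected score, falls beyond the plate's 99.7% confidence bounds, in either direction; inactive means both scores lie inside the 99.7% bounds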;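 further: scored against the spread of the other compound wells on the same plate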
# Target sequence (Q01959 whole entry, looked up): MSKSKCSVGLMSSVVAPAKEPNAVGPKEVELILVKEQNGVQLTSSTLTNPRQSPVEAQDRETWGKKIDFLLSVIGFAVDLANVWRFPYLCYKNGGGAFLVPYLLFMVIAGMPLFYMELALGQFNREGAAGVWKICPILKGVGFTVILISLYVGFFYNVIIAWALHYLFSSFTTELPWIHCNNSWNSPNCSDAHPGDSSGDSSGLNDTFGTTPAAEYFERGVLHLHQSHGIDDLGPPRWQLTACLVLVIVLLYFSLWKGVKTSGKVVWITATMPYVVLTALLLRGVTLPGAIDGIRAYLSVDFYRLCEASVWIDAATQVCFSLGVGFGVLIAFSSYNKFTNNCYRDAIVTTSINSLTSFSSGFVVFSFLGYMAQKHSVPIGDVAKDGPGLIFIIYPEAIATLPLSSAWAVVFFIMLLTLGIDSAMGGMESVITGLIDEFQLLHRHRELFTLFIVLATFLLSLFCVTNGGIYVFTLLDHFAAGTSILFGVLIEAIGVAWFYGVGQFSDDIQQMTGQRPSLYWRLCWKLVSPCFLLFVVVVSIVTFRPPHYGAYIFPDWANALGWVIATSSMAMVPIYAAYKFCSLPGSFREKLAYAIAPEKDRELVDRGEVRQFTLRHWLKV
# M1 antagonist – blocks the rat M1 muscarinic receptor response to acetylcholine | CHO-M1 cells, Fluo-4 calcium, ACh EC80 antagonist mode; stronger effect = lower value | B-score at 10 µM | 64,000 compounds, 3.4% hits | AID 628;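 active means calcium fluorescence response, raw or row-and-column corrected B-score, differing from the plate sample mean either way at a set confidence level, mostly lower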
# BAP1 block – inhibitors of human BAP1 deubiquitinase; Q92560; recombinant BAP1, Ub-AMC hydrolysis fluorescence kinetic; stronger effect = lower value; calls only at 20 µM; 72,000 compounds, 0.48% hits; AID 436;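 active means activity remaining at or below 50% of control, provided the compound also passes the data quality filters; inactive means the rest, including low values that fail the filters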;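 further: 100% = DMSO wells rate and 0% = substrate alone blank rate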
# HEK293 NFkB inh – lowers PMA/ionomycin-induced NF-kB signal in HEK293 cells; HEK-293 NF-kB luciferase reporter, luminescence; inhibition, % at 3 µM; 62,000 compounds, 0.21% hits;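 active means inhibition above the mean of all tested compounds plus 3 SD, cut at about 40% in these data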;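 further: 0% = stimulated DMSO wells and 100% = 10 µM reference inhibitor 5653914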
#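 Signal: luciferase luminescence; Material: HEK-293 cells with stable firefly luciferase reporter driven by four HIV NF-kB elements; Probe or stimulus: PMA with ionomycin; Replication: tested once; Times: 1 h compound pretreatment, then 16 h stimulation at 37 °C, 5% CO2; Benchmarks: DMSO and 10 µM reference inhibitor; Evaluation: per-plate % inhibition versus controls.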
# * = called active by the depositor; i = inactive; . = no result given.
SMILES,D1 mod,M1 agonist,DAT uptake mod,M1 antagonist,BAP1 block,HEK293 NFkB inh
O=C(c1cccc2ccccc12)N1CCN(c2ccc([N+](=O)[O-])cc2)CC1,.,.,.,.,i,.
CCOc1ccc(-n2c(SCc3ccc(C#N)cc3)nnc2-c2cccnc2)cc1,.,0.163,2.08,0.599,i,.
Cc1ccc(CN(C)CCc2ccccn2)cc1,-0.0778,-0.178,0.556,-1.22,i,15.5
COCc1c(C)cc(C)c(/C=N/O)c1C,-0.0294,-1.58,-0.154,11.8*,i,14.6
C=CCn1c(SCc2cc(=O)n3ccsc3n2)nc2scc(C3CC3)c2c1=O,9.78*,0.0893,2.31,-0.268,.,20.0
Oc1cccc(-c2nc3ccccc3s2)c1,-8.71*,0.0772,.,0.696,i,3.0
CCN1C=CC(=C2C(=O)c3ccccc3C2=O)C=C1,-8.81*,-0.049,0.499,-0.0661,i,49.9*
Cc1c(C(=O)O)oc2ccc(S(=O)(=O)N3CCC(C)CC3)cc12,0.789,-0.991,-0.837,0.391,i,12.9
CCCCCN=C(N)N/N=C/c1c[nH]c2ccc(OC)cc12,.,.,3.69*,.,.,.
Nc1ncnc2c1nc(Sc1ccc(Cl)cc1)n2C1OC2COP(=O)(O)O[C@@H]2[C@@H]1O (stereo not given in full),.,.,.,.,i,.
O=C(CN(C(=O)CCC(=O)Nc1nccs1)c1ccc(F)c(Cl)c1)NCc1ccco1,0.29,1.66,-0.107,0.471,i,5.0
COc1ccc(-n2nnnc2SC(C)C(N)=O)cc1 (stereo not given),0.0741,-0.26,-5.16*,1.83,i,16.3
O=C(Nc1ccc(N2CCOCC2)cc1)c1cnsn1,-6.75*,0.00443,-0.592,-0.0891,i,41.8*
CCCOc1ccccc1C1C(C(=O)OC)=C(C)NC2=C1C(=O)CCC2 (stereo not given),.,.,.,.,i,.
Cc1cccc(C(=O)Nc2nnc(CCc3ccccc3)s2)c1,.,.,.,.,i,.
CCOC(=O)c1c(NC(=O)c2ccoc2C)sc2c1CCC(C(C)(C)C)C2 (stereo not given),.,.,.,.,i,.
COc1ccc(C(=O)NCC(c2cccnc2)N2CCN(c3ccc(F)cc3)CC2)cc1OC (stereo not given),.,-0.388,0.0551,-0.78,i,10.2
N#Cc1ccccc1Sc1ccccc1C(=O)OCc1nnc(-c2ccccc2)o1,-0.598,-0.267,2.53*,-1.19,.,12.9
Cc1c(NC(=O)CSc2ncn[nH]2)c(=O)n(-c2ccccc2)n1C,.,.,-0.624,.,.,.
Cc1noc(C)c1COC(=O)c1ccc2c(c1)OCCO2,.,.,1.37,.,i,10.2
CC(=O)Nc1nc2nc(-c3ccccc3)cc(-c3ccccc3)n2n1,.,.,-0.34,.,.,.
Cc1nc2ccccn2c1C(=O)N/N=C/c1cc(C)n(-c2ccc(Cl)cc2)c1C,.,.,0.691,.,.,.
O=C(Nc1ccccc1C(=O)O)c1cncc(Br)c1,.,.,2.32,.,.,.
c1ccc(C2=Nn3c(nnc3-c3ccccn3)SC2)cc1,.,-0.39,-1.18,-0.495,i,.
Cc1cccc(/N=C/c2c(O)[nH]c3ccccc23)n1,0.944,-0.303,1.34,-0.456,i,-16.3
SMILES,D1 mod,M1 agonist,DAT uptake mod,M1 antagonist,BAP1 block,HEK293 NFkB inh
O=C(O)CSc1ccccc1C(=O)O,.,.,0.649,.,.,.
COc1ccc(N2C(=O)C(N3C(=O)c4ccc([N+](=O)[O-])cc4C3=O)C2c2cc(Br)ccc2OC)cc1 (stereo not given),.,.,.,.,i,.
O=C(Nc1cccn(Cc2ccc(F)cc2)c1=O)NC1CCCCC1,.,.,2.29*,.,.,.
Brc1ccc(-c2nn3c(-c4ccncc4)nnc3s2)o1,3.15,0.918,.,-3.14*,i,11.7
CCOc1ccc(-c2cc(C(=O)O)c3ccccc3n2)c(OCC)c1,0.814,0.0242,-0.142,0.758,i,41.9*
Nc1ccccc1Nc1ccccc1,.,.,2.51*,.,.,.
CCCc1cc(C(N)=O)c(NC(=O)C2CCCO2)s1 (stereo not given),0.876,0.673,1.54,0.0209,i,3.8
CC1CCN(C(=O)C2CCN(C(=O)c3cc4sccc4n3Cc3ccc(F)cc3)CC2)CC1,.,1.21,1.3,-1.12,i,7.8
CCC(C(=O)NC1CCCC1)N(C(=O)Cn1nnc(-c2ccc(C)cc2)n1)C1CCCC1 (stereo not given),.,.,3.71*,.,.,.
Nc1nc(-c2ccccc2)cc(C(F)(F)F)n1,27.4*,1.2,0.0832,-0.0698,i,16.6
CCOC(=O)C1=C(c2ccccc2)NC(=O)NC1c1ccccc1OC (stereo not given),.,.,.,.,i,.
O=c1[nH]c2ccccc2n1CCCOc1ccccc1,0.314,-0.528,-0.0102,-0.000357,i,7.4
O=C(c1ccccc1)N1CCN(C(=O)c2ccc(F)cc2)CC1,.,.,.,.,i,.
O=[N+]([O-])c1ccc2c(c1)S(=O)(=O)N=C2N1CCCCC1,.,.,.,.,i,.
CC(=O)N1CCN(c2ccc(OC[C@H]3CO[C@](Cn4ccnc4)(c4ccc(Cl)cc4Cl)O3)cc2)CC1,.,.,3.83*,.,i,.
COc1ccccc1-n1cnnc1SC1CCOC1=O (stereo not given),0.894,0.548,-0.128,2.84*,i,7.9
Cc1cccnc1Nc1nc(-c2ccc(O)cc2O)cs1,-0.012,1.18,5.39*,0.229,i,-4.0
Oc1[nH]c2ccccc2c1C=Nc1ccc2c(c1)OCCO2,-2.93*,-0.343,1.08,0.147,i,-77.4
O=C(CCN1C(=O)c2ccccc2C1=O)Oc1ccc2c(c1)oc(=O)c1ccccc12,.,.,.,.,i,.
COc1cccc(-c2nnc(SCC(=O)NCc3ccc4c(c3)OCO4)n2Cc2ccco2)c1,.,.,1.29,.,.,.
CC(C)Oc1ccc(C2CC(=O)NC3=C2C(=O)CCC3)cc1 (stereo not given),-5.39*,0.666,-0.109,-1.37,i,-1.4
CCN(CC)S(=O)(=O)c1cc(C(=O)Nc2cc(Cl)ccc2N2CCN(C)CC2)ccc1Cl,.,.,2.88*,.,.,.
Cc1noc(C)c1S(=O)(=O)NCC(=O)O,0.503,-0.0308,2.27*,-0.274,i,5.2
c1ccc(-c2nc3c(ccc4ccccc43)[nH]2)nc1,.,.,4.12*,.,.,.
Cc1cc(C(=O)NCCC2=CCCCC2)c(C)o1,-6.61*,0.972,0.171,-0.19,i,-54.9
Cc1ccc(Cn2nnc(C(=O)Nc3cc(C)ccc3C)c2N)cc1,-0.17,0.0638,0.684,1.82*,i,15.1
O=C(/C=C/c1ccc(Cl)cc1Cl)NCc1ccncc1,.,.,2.27*,.,.,.
COc1ccc(OC)c(NC(=O)CSc2nnc(Cc3cccn3C)n2CCc2ccccc2)c1,0.28,-0.266,2.97*,0.83,i,8.6
Cc1cccc(NC(=O)CSc2nc3ccccc3c3nc(CCc4c(C)n[nH]c4C)nn23)c1,.,.,3.81*,.,.,.
COc1cc2[nH]c(=O)c(C(=O)NCCCN3CCCCC3)c(O)c2cc1OC,-4.33*,0.294,0.638,-0.0999,i,5.1
